Screening results as filed in PubChem.
In the library only some 1.7% were active in any assay of this set; here they are far more common.
SR-BI DiI inh: inhibitors of SR-BI mediated HDL lipid uptake, primary screen, ldlA[mSR-BI] cells, fluorescence, single point | ldlA[mSR-BI] CHO cells, DiI-HDL uptake fluorescence, 3 h | inhibition, % at 12.5 µM | 320,000 compounds, 0.96% hits;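 active = mean replicate inhibition of at least 70% and a set share of replicates each scoring 70 or more; inconclusive = meets just one of the two criteria; inactive = fails both criteria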;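 also: 0% = median of neutral control wells and 100% = median of positive control wells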
Target sequence (Q61009 whole entry, looked up): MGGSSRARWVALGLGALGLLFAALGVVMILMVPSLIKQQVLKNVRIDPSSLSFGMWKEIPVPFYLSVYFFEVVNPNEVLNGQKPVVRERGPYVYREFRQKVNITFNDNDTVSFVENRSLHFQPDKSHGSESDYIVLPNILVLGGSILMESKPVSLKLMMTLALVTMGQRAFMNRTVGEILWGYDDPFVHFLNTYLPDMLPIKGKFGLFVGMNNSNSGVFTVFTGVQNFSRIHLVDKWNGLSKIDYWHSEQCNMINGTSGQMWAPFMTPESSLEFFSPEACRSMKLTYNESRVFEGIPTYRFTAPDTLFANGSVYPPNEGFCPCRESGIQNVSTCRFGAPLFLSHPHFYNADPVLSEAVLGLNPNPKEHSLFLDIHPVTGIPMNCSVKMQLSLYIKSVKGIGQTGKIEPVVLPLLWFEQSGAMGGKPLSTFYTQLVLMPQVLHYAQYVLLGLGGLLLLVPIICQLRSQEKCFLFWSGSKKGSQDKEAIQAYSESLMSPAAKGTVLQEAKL
CaV13 FRET inh: Disruptors of the CACNA1D IQ motif to Ca2+-dependent inactivation inhibitor domain association, primary screening, Förster resonance energy transfer in intact living …. HEK cells, CFP/YFP FRET ICDI-IQ, plate reader, 10 min; percent FRET-ratio fall versus neutral wells. inhibition, % at 12.3 µM. 340,000 compounds, 0.098% hits. AID 743397;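 active = mean replicate inhibition of at least 30% and at least 1% of replicates passing that level; inconclusive = only one of the two criteria is met; inactive = neither criterion is met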;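 also: 0% = median of the neutral control wells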
NTR1 ag: agonists of human NTR1, primary screen, imaging, U2OS cells, beta-arrestin-GFP, high content | Neurotensin receptor type 1 (Homo sapiens), P30989 | NTR1-U2OS beta-arrestin-GFP spot imaging, agonist mode | activation, % at 20 µM | 330,000 compounds, 0.17% hits | AID 493036, 2011;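 active = activation at or above 40% of the spot to cytoplasm intensity ratio, with at least 20 cells analyzed; inconclusive = wells under 20 cells, flagged as cytotoxic or low count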;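 also: 0% = DMSO without peptide and 100% = 100 nM NTR1 peptide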
Vif inh: HIV Vif self-association inhibitors, primary screen, imaging, HEK293T, single point | HEK293T cells, Vif self-association by quenched fluorescence, 24 h | inhibition, % at 7.49 µM | 340,000 compounds, 0.35% hits; in the data active = inhibition above about 50%, passing the limit was not always enough; inconclusive = no clear call, values can overlap the other calls; inactive = below about 31%
SR-BI DiI-HDL act: activators of SR-BI mediated DiI-HDL uptake, primary screen, ldlA[mSR-BI] CHO cells, DiI fluorescence; 3 h; 100 = double the neutral-control signal; activation, % at 12.5 µM; 320,000 compounds, 0.096% hits;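 active = mean replicate activation of at least 60% and every replicate at or above 60%; inconclusive = mean or all-replicate condition met, but not both; inactive = mean below 60% and not all replicates reaching 60%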;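 also: 0% = median plate neutral-control signal and 100% = twice that signal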
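material = CHO ldlA[mSR-BI] cells | medium = Ham's F12 with 0.5% BSA, HEPES 25 mM, pH 7.4 | reagent = fluorescent DiI-HDL, 10 µg/mL final | compound dosing = single-point compound dose | incubation = 3 h, 37 °C | measured by = bottom-read fluorescence, 550/595 nm | measure = HDL uptake via cellular fluorescence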
V-ATPase pHluor: regulators of yeast V-ATPase proton pumping, primary screen, pHLuorin cytosolic pH fluorescence | S. cerevisiae | response, % at 10 µM | 350,000 compounds, 0.37% hits; in the data active = response mostly above about 7.3%, no sharp cut-off; inactive = mostly below about 5.4%; also: actives read high
* hit, by the source's call; ? = inconclusive; . = no result given.

SMILES	SR-BI DiI inh	CaV13 FRET inh	NTR1 ag	Vif inh	SR-BI DiI-HDL act	V-ATPase pHluor
CCn1c(=O)[nH]c2cc(C(=O)Nc3cc(C)cc(C)c3)ccc2c1=O	72*	6	2	-4	-72	-2
O=C(CSc1ccccc1)Nc1nc2ccccc2[nH]1	0	-5	0	-1	0	32*
COc1cc(CCC(=O)OCn2nnc3ccccc3c2=O)cc(OC)c1OC	-3	-6	-1	59*	3	1
COc1cc(NC(=S)Nc2ccccn2)cc(OC)c1	-3	-5	1	-32	3	6
Cc1ccc(S(=O)(=O)NC(C)(C)C)cc1C(=O)OC(C)C(=O)NC1CC1 (stereo not given)	4	-6	-1	0	-4	4
O=C(C1CCCO1)N1CCN(c2ccccn2)CC1 (stereo not given)	.	1	-2	12	.	-1
O=C(CSc1nnc2ccc(-c3ccc(F)cc3)nn12)N1CCCC1	.	-4	-1	-4	.	20*
CC(=O)Nc1ccc(NC(=O)c2cc(-c3ccc(C)c(C)c3O)n[nH]2)cc1	73*	-3	1	-1	-73	-3
CCOC(=O)C1CCCN(c2cc(=O)n(C3CCCCC3)c(=O)[nH]2)C1 (stereo not given)	-17	-4	0	-5	17	-1
CCc1ccc(C2C(C#N)=C(N)SC(N)=C2C#N)s1	0	.	1	77*	0	3
COc1cccc(/C=N/NC(=O)CNC(=O)/C=C\c2ccccc2)c1O	-4	-7	62*	-6	4	7
Cc1ccc(NC(=O)c2ccc(OCc3c(C)noc3C)cc2)c(C)c1	62	-3	0	0	.	2
O=C(O)/C=C/c1ccc(S(=O)(=O)NCc2cccnc2)cc1	-19	-2	0	5	19	2
CCOc1cccc(C(=O)Nc2ccc(N3CCCC3)cc2)c1	75*	-1	0	0	-75	-2
COC(=O)N1CCC2CC1c1c(Cl)cccc12 (stereo not given)	.	-6	.	-12	.	.
O=C(/C=C/c1cc(Br)ccc1O)c1ccco1	1	-16	47*	5	-1	-1
COc1cccc(-c2cc(C(F)(F)F)nc(-n3cc(C)cn3)n2)c1	.	-6	8	89*	.	4
O=C(Nc1ccc(F)cc1)c1ccc(S(=O)(=O)N2CCOCC2)o1	.	-5	0	53*	.	0
Cc1nc(NC(=O)/C=C/c2ccccc2)sc1C(=O)N1CCCCC1	-11	-9	2	5	11	8
CC(=O)NNc1[nH]c2c(c(=O)c1[N+](=O)[O-])c(=O)n(C)c(=O)n2C	-68	-5	-1	-9	68*	1
COc1ccc(-c2nnn(Cc3ccccc3)n2)cc1OC	4	-19	0	-4	-4	-3
Cc1ccc(NC(=O)c2nc[nH]c2C(=O)Nc2ccccc2F)cc1	.	-5	.	90*	.	3
CN=c1scc(-c2ccc(F)cc2)n1/N=C/c1ccc(O)c(O)c1	78*	-4	12	35	-78	1
COc1ccc(COc2cc(-c3cccc(OC)c3)nc3ccc(NC(=O)c4ccccc4)cc23)cc1	?	10	1	2	-72	-4
COc1ccc(S(=O)(=O)N2CCC(O)(c3ccc(Cl)cc3)CC2)cc1OC	0	0	1	-4	0	17*
SMILES	SR-BI DiI inh	CaV13 FRET inh	NTR1 ag	Vif inh	SR-BI DiI-HDL act	V-ATPase pHluor
COc1cc(C(=O)Nc2cccc(-n3cnnn3)c2)cc(OC)c1OC	77*	-3	0	-4	-77	-2
CN(C(=O)COC(=O)c1ccc(S(=O)(=O)N2CCOCC2)cc1)c1ccccc1	-70	-6	2	0	70*	-2
COCCNCC(=O)Nc1nc(C)cs1	-14	-7	.	59*	14	0
CCOC(=O)Cn1c(=N)n(Cc2ccccc2)c2ccccc21	-9	.	-1	-5	9	-4
CCCOc1ccc2c(c1)C(=NN=C(N)N)c1cc(OCCC)ccc1-2	50	-5	80*	-12	-50	4
COc1cc(OC)cc(C(=O)NC(C(=O)Nc2ccc3c(c2)OCO3)C(C)C)c1 (stereo not given)	-23	-5	1	125*	23	-6
O=C(NCC1CCN(C(=O)C(=O)c2cccs2)CC1)c1cccnc1	.	-7	.	.	.	.
N#CCCN(C(=O)COC(=O)c1ccc(S(=O)(=O)N2CCOCC2)cc1)c1ccccc1	-22	-4	3	-6	22	5
O[C@H]1C[C@H](c2ccccc2)N(CC2CCCCC2)C[C@@H]1n1cc(C2CC2)nn1	.	-6	.	.	.	1
CCOc1ccccc1NC(=O)Cn1c(=O)n(-c2ccccc2)c(=O)c2oc3ccccc3c21	0	-2	2	-1	0	-1
COC(=O)C1=C(C)N(CCc2ccc(OC)c(OC)c2)C(=O)C1	1	-5	2	1	-1	31*
Cc1cc(N2CCN(S(=O)(=O)c3ccc(Cl)c(Cl)c3)CC2)c2ccccc2n1	20	-5	17	86*	-20	0
CCCOc1ccc(C(F)(F)F)cc1NC(=O)c1cc(C)on1	72*	-5	1	.	-72	3
COC(=O)[C@]12C[C@H](CC(=O)NCc3ccc(C)o3)C(=O)N(Cc3ccc4c(c3)OCO4)C1=C[C@H](COCc1ccccc1)O[C@@H]2C	.	-8	.	.	.	.
C#CCOCCOCCOCCNc1nc(N2CCN(C(=O)CCCCCCCCCCNC(=O)Cn3cc(CCCCCN)nn3)CC2)nc(N2CCN(C(=O)CCCCCCCCCCNC(=O)[C@H](CO)n3cc(CCCCCN)nn3)CC2)n1	-29	.	0	54*	29	2
C=CCN1C(=O)C(CC(=O)Nc2ccccc2F)S/C1=N\c1nccs1 (stereo not given)	84*	10	2	-10	-84	-1
COc1ccc(COc2cc(-c3cccc(OC)c3)nc3ccc(NC(=O)c4ccc(Cl)cc4)cc23)cc1	73*	-4	0	1	-73	0
COc1ccc(CNC(=O)c2cc(C3CC3)nc3c2cnn3C(C)C)cc1	31	-5	2	.	-31	1
CC(=O)N1CCN(c2ccc(NCc3ccc4c(c3)OCO4)cc2)CC1	1	-5	12	-1	-1	0
COc1ccccc1C(CC(=O)Nc1ccc(Cl)cc1)c1ccc(OC(C)C)cc1 (stereo not given)	43	-4	2	.	-43	-1
CCCCn1c(N)c(N(CC)C(=O)c2cc3c(s2)CCCCC3)c(=O)[nH]c1=O	-12	-3	-1	0	12	-1
